Measurements taken from ChEMBL document CHEMBL1932985, “Identification of biaryl sulfone derivatives as antagonists of the histamine H₃ receptor: discovery of (R)-1-(2-(4'-(3-methoxypropylsulfonyl)biphenyl-4-yl)ethyl)-2-methylpyrrolidine (APD916)” (Bioorg Med Chem Lett, 2012).
Values belong to the compound of their own block, whether it stands above or below them.

Legend:
[1] = Tmax in Sprague-Dawley rat at 1 mg/kg, po and iv by LC-MS/MS analysis; format: ADME, organism-based; set-up: dose 1 mg/kg, route oral; conditions: in vivo
Outline: (§1)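 Rats were given the compound both IV and PO in a routine PK study. Tmax came from the PO arm and Vss from the IV arm.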

[2] = Cmax in Sprague-Dawley rat plasma at 1 mg/kg, po and iv by LC-MS/MS analysis; format: ADME, organism-based; set-up: dose 1 mg/kg, route oral
Outline: (§2)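 Rat PK after IV and PO dosing; plasma Cmax, Tmax, IV half-life and Vss determined; oral bioavailability from AUCpo/AUCiv. Metabolite exposure determined after a 3 mg/kg PO parent dose.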

Rattus norvegicus [3] = experiment: Volume of distribution at steady state in Sprague-Dawley rat at 1 mg/kg, po and iv by LC-MS/MS analysis; format: ADME, organism-based; set-up: dose 1 mg/kg, route oral; conditions: in vivo; outline: as §1
[4] = Half life in Sprague-Dawley rat at 1 mg/kg, iv by LC-MS/MS analysis; format: ADME, organism-based; set-up: dose 1 mg/kg, route intravenous; conditions: in vivo; outline: as §2
Rattus norvegicus [5] = experiment: Inhibition of RAMH-induced dipsogenia in po dosed Sprague-Dawley rat administered 30 mins prior to RAMH challenge measured up to 20 mins; format: functional; conditions: read-out: MED
Outline: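 Rats given compound orally 0.5 h (or, for duration of action, at selected times up to 6 h) before RAMH 10 mg/kg SC; water consumed over 20 min measured. Screening doses 1 or 0.3 mg/kg PO, also 0.1 mg/kg; duration study at 0.6 mg/kg PO. MED = minimum dose fully inhibiting drinking; means ± SEM.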

Histamine H3 receptor = Histamine H3 receptor (Rattus norvegicus, UniProt Q9QYN8); experiment: Displacement of N-[3H]-methylhistamine from histamine H3 receptor in rat cortex membranes; format: cell membranes, Membrane
[6] = Oral bioavailability in Sprague-Dawley rat at 1 mg/kg by LC-MS/MS analysis; format: ADME, organism-based; conditions: in vivo; outline: as §2
[7] = Ratio of drug level in brain to plasma in Sprague-Dawley rat at 1 mg/kg, po and iv after 0.75 to 3 hrs by LC-MS/MS analysis; format: ADME, organism-based; set-up: dose 1 mg/kg, route oral; conditions: read-out: BPR
Outline: (§3)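 Brain (µg/mg) and plasma (µg/mL) levels were measured after oral dosing, with three rats per time point. The b/p ratio was the mean of the nine individual ratios.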

[8] = Tmax in Sprague-Dawley rat at 10 mg/kg, po and iv by LC-MS/MS analysis; format: ADME, organism-based; set-up: dose 10 mg/kg, route oral; conditions: in vivo; outline: as §1
[9] = Cmax in Sprague-Dawley rat plasma at 10 mg/kg, po and iv by LC-MS/MS analysis; format: ADME, organism-based; set-up: dose 10 mg/kg, route oral; outline: as §2
[10] = Ratio of drug level in brain to plasma in Sprague-Dawley rat at 10 mg/kg, po and iv after 0.75 to 3 hrs by LC-MS/MS analysis; format: ADME, organism-based; set-up: dose 10 mg/kg, route oral; conditions: read-out: BPR; outline: as §3
Rattus norvegicus [11] = experiment: Volume of distribution at steady state in Sprague-Dawley rat at 10 mg/kg, po and iv by LC-MS/MS analysis; format: ADME, organism-based; set-up: dose 10 mg/kg, route oral; conditions: in vivo; outline: as §1
[12] = Oral bioavailability in Sprague-Dawley rat at 10 mg/kg by LC-MS/MS analysis; format: ADME, organism-based; conditions: in vivo; outline: as §2
[13] = Half life in Sprague-Dawley rat at 10 mg/kg, iv by LC-MS/MS analysis; format: ADME, organism-based; set-up: dose 10 mg/kg, route intravenous; conditions: in vivo; outline: as §2
[14] = Solubility of the compound in water; format: physicochemical
hERG (KCNH2) = hERG (KCNH2) (Homo sapiens, UniProt Q12809); experiment: Inhibition of human ERG at 3 uM by patch-clamp assay
[15] = molecular target: Voltage-gated inwardly rectifying potassium channel KCNH2 (Homo sapiens, UniProt Q12809); experiment: Inhibition of human ERG by patch-clamp assay
Sequence of Voltage-gated inwardly rectifying potassium channel KCNH2 (Q12809 whole entry): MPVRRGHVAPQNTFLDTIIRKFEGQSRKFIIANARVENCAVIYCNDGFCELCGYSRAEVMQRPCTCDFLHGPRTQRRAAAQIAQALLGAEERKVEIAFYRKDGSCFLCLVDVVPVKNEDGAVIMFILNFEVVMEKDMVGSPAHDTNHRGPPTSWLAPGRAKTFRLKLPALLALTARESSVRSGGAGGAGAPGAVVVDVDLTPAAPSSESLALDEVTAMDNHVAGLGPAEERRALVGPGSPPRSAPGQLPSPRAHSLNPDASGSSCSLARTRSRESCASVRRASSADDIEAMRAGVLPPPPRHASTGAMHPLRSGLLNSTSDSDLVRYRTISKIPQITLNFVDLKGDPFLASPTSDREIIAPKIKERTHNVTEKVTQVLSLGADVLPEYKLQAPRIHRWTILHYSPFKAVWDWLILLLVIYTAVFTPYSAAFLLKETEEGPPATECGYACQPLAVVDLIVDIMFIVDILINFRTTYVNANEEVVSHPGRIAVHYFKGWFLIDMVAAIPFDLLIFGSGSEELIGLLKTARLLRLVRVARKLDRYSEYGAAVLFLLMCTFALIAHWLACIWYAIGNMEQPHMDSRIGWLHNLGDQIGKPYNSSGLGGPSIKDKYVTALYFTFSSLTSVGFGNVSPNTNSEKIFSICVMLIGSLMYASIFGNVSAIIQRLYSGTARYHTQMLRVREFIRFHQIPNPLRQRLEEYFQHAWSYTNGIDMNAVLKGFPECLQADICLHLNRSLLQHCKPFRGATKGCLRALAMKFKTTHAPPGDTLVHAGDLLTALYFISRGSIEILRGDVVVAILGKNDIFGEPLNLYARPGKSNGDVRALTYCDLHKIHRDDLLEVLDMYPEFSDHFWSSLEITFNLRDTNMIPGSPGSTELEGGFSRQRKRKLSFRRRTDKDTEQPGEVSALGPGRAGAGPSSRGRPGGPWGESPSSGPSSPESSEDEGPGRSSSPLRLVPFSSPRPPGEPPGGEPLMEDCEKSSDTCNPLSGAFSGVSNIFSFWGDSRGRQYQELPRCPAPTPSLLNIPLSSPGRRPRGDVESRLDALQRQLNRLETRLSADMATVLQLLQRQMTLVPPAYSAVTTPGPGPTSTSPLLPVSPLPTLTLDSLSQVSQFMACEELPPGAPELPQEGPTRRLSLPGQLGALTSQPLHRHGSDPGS

Sequence of Histamine H3 receptor (Q9QYN8 whole entry): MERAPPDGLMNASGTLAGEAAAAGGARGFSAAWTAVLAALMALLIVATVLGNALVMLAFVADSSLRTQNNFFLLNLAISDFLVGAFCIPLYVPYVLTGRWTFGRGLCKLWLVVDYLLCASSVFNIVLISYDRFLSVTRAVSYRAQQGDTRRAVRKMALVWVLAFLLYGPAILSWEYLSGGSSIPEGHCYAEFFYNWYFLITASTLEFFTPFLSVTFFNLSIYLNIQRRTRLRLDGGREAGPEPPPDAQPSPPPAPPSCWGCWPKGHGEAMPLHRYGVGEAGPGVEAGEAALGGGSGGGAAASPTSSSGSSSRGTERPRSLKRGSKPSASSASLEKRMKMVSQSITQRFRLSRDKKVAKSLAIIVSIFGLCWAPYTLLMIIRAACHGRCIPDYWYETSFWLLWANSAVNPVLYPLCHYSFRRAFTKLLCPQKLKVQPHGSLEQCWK
Sequence of hERG (KCNH2) (Q12809 whole entry): as the sequence (Q12809 whole entry) above

SMILES: C[C@@H]1CCCN1CCc1ccc(-c2ccc(S(=O)(=O)CCO)cc2)cc1
Tmax [1]: 0.5 h | Cmax [2]: 122 ng/mL | Vdss (Rattus norvegicus [3]): 5 L/kg | half-life [4]: 3.2 h | minimal effective dose (Rattus norvegicus [5]): 1 mg/kg | Ki (Histamine H3 receptor): 1.2 nM | bioavailability [6]: 53.6% | Kp [7]: 0.72

SMILES: C[C@@H]1CCCN1CCc1ccc(-c2ccc(S(C)(=O)=O)cc2)cc1
Tmax [8]: 4 h | Cmax [9]: 218 ng/mL | Kp [10]: 3.03 | Vdss (Rattus norvegicus [11]): 19.8 L/kg | minimal effective dose (Rattus norvegicus [5]): 0.3 mg/kg | bioavailability [12]: 100% | Ki (Histamine H3 receptor): 1.3 nM | half-life [13]: 3.6 h

SMILES: COCCCS(=O)(=O)c1ccc(-c2ccc(CCN3CCC[C@H]3C)cc2)cc1.O=C(O)CC(O)(CC(=O)O)C(=O)O
solubility [14]: > 150 mg/mL

SMILES: COCS(=O)(=O)c1ccc(-c2ccc(CCN3CCC[C@H]3C)cc2)cc1
Ki (Histamine H3 receptor): 2.44 nM

More lines, in order of falling Ki (Histamine H3 receptor), values ahead:

Ki (Histamine H3 receptor): 1.1 nM
SMILES: C[C@@H]1CCCN1CCc1ccc(-c2ccc(S(=O)(=O)C3CCOCC3)cc2)cc1
minimal effective dose (Rattus norvegicus [5]): 1 mg/kg

Ki (Histamine H3 receptor): 1 nM
SMILES: CCOCCS(=O)(=O)c1ccc(-c2ccc(CCN3CCC[C@H]3C)cc2)cc1
minimal effective dose (Rattus norvegicus [5]): 0.3 mg/kg | inhibition at 3 µM (hERG (KCNH2)): 45%

Ki (Histamine H3 receptor): 0.8 nM
SMILES: C[C@@H]1CCCN1CCc1ccc(-c2ccc(S(=O)(=O)CCCO)cc2)cc1
IC50 [15]: > 30000 nM | minimal effective dose (Rattus norvegicus [5]): 1 mg/kg

Ki (Histamine H3 receptor): 0.6 nM
SMILES: C[C@@H]1CCCN1CCc1ccc(-c2ccc(S(=O)(=O)Cc3ccccc3)cc2)cc1
inhibition at 3 µM (hERG (KCNH2)): 95%

Ki (Histamine H3 receptor): 0.17 nM
SMILES: C[C@@H]1CCCN1CCc1ccc(-c2ccc(S(=O)(=O)CC3CCOCC3)cc2)cc1
minimal effective dose (Rattus norvegicus [5]): 0.3 mg/kg
